Measurements taken from PMC5292677 (Leukemia, 2016).
“And” between values parts separate entries of the source, which are not always exact repeats. Equal entries are not always repeated. “Also recorded” adds a separate entry of the source.

Tests used:
[1] = system: patients with myelofibrosis; experiment: Splenic response by palpation; format: in vivo, human
Procedure, shortened: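 Spleen size was measured by palpation and response scored by IWG-MRT criteria. Assessments fell on Day 1 of Cycles 2, 3 and 4, then every 3 cycles, during daily oral dosing in continuous 28-day cycles. Analysis covered patients who completed ≥1 cycle and had baseline splenomegaly ≥5 cm.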

cytokines = experiment: PD: plasma biomarkers; format: in vivo, human
Procedure, shortened: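 Predose plasma was drawn on Day 1 of Cycles 1–4. Eighty-eight cytokines/proteins were quantified on a multiplexed HumanMAP v2.0 panel. Analysis covered patients with ≥1 dose, a baseline value and ≥1 evaluable post-baseline sample.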

[2] = system: patients with myelofibrosis; experiment: Hemoglobin/platelet response and transfusion status; format: in vivo, human
Procedure, shortened: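 Oral test compound was given QD or BID in continuous 28-day cycles. Hematologic response was scored by IWG-MRT criteria on Day 1 of Cycles 2, 3 and 4, then every 3 cycles. Transfusion dependence was defined as ≥6 units packed red cells in any rolling 12-week interval. Patients without transfusion in the 12 weeks before entry were classed transfusion-free at baseline.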

[3] = system: patients with myelofibrosis; experiment: Bone marrow fibrosis grade; format: in vivo, human
Procedure, shortened: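 Adults with myelofibrosis took the oral test compound once or twice daily in continuous 28-day cycles. Bone marrow biopsies were taken at screening (within 28 days before first dose), on Day 1 of Cycle 4, then every 3 cycles, and read at each site. Fibrosis was graded 0–3 and categorized against baseline as improved ≥1 grade, stable, or worsened ≥1 grade.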

Plasma pharmacokinetics = format: in vivo, human
Procedure, shortened: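 Plasma was sampled on Days 1, 8 and 29: predose and ~0.5, 1, 2, 3, 4, 6 and 8 h after oral dosing, plus 24 h on Days 1 and 29. Test compound was measured by LC-MS/MS (LLOQ 1 ng/ml). For BID regimens, AUC0–24 was taken as twice AUC0–12. Analysis covered patients with ≥1 evaluable profile.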

JAK2 = conditions: cited from earlier work
JAK2^V617F allele burden = experiment: PD: JAK2V617F allele burden; format: in vivo, human
Procedure, shortened: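 JAK2 allele burden was sampled on Day 1 of Cycles 1, 2 and 4, then every 3 cycles, during continuous 28-day oral dosing. On-treatment values were compared with the predose baseline. Analysis covered patients with ≥1 dose, a baseline value and ≥1 evaluable post-baseline assessment.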

[4] = 36 evaluable patients, all cohorts
[5] = 21 patients, doses ⩾300 mg QD, following 4 cycles
[6] = individual patient with BMF improvement after 3 cycles, 125 mg QD
[7] = individual patients with BMF improvement after 3 cycles, 300 mg QD
[8] = patients without BMF improvement after 3 cycles (n=19)

What does the source list for `C[C@H](Nc1cc(-c2cnn(C)c2)cc(Nc2cnccn2)n1)c1ccc(F)cc1` [NS-018]?
Median (range) cycles to splenic reduction ⩾50% ([1]; 100 mg BID): 7.5 (3–12) cycles; Median (range) cycles to splenic reduction ⩾50% ([1]; 200 mg BID): 1 cycles; Median (range) cycles to splenic reduction ⩾50% ([1]; 200 mg QD): 3 cycles; Median (range) cycles to splenic reduction ⩾50% ([1]; 250 mg BID): 3 cycles; Median (range) cycles to splenic reduction ⩾50% ([1]; 300 mg BID): 1 cycles; Median (range) cycles to splenic reduction ⩾50% ([1]; 300 mg QD): 2 (1–8) cycles; Median (range) cycles to splenic reduction ⩾50% ([1]; 400 mg BID): 1.5 (1–2) cycles; Median (range) cycles to splenic reduction ⩾50% ([1]; 400 mg QD): 1 cycles; Patients achieving ⩾50% reduction in palpable spleen size [1, 4]: 56%; Patients with splenic reduction of 100% [1, 4]: 31%; Patients with 100% splenic reduction ([1]; JAK2^V617F-negative responders): 3 patients; Median duration of splenic response (range) ([1]; all cohorts): 5.5 (1–24) cycles; Median (range) cycles to splenic reduction ⩾50% ([1]; all dose cohorts): 1 (1–12) cycles; Patients achieving ⩾50% reduction in spleen size ([1]; baseline spleen >10 cm): 15 patients; Patients attaining 100% reduction in spleen size ([1]; baseline spleen ⩽10 cm): 5 patients; Patients achieving ⩾50% reduction in palpable spleen size ([1]; evaluable patients with prior JAK2 inhibitor treatment): 47%; Patients achieving ⩾50% reduction in palpable spleen size ([1]; evaluable patients with the JAK2^V617F mutation): 50%; Median (range) cycles to splenic reduction ⩾50% ([1]; prior JAK2 inhibitor treatment): 2 (1–12) cycles; Patients with 100% splenic reduction ([1]; responders with the JAK2^V617F mutation): 8 patients; B2M, CRP, IL-18, myeloperoxidase and TNFR2 plasma levels (cytokines; [5]): Dose-dependent downregulation; Erythropoietin, leptin and eotaxin-1 plasma levels (cytokines; [5]): dose-dependent upregulation; Tumor necrosis factor-α and IL-6 levels (cytokines; after 4 weeks of treatment): unchanged; Hemoglobin IWG-MRT clinical improvement ([2]; all cohorts): 4 patients; Hemoglobin improvement (⩾20 g/l increase) ([2]; all cohorts): 11 patients; Platelet IWG-MRT clinical improvement ([2]; all cohorts): 1 patients; Platelet improvement (100% increase) ([2]; all cohorts): 2 patients; Increase in Hb of ⩾20 g/l ([2]; individual patient with BMF improvement after 3 cycles, 75 mg QD): ✓ (not CI); 100% increase in Plt count [2, 6]: ✓ (CI); Increase in Hb of ⩾20 g/l [2, 6]: ✓ (not CI); Increase in Hb of ⩾20 g/l ([2]; individual patients with BMF improvement after 3 cycles, 300 mg BID): ✓ (CI); 100% increase in Plt count [2, 7]: ✓ (not CI); Increase in Hb of ⩾20 g/l [2, 7]: ✓ (CI); Increase in Hb of ⩾20 g/l ([2]; individual patients with BMF improvement after 3 cycles, 400 mg BID): ✓ (not CI); Patients achieving transfusion independence ([2]; of the 10 patients transfusion dependent at baseline): 3 patients; Hemoglobin responses [2, 8]: 2 responses; Platelet responses [2, 8]: no platelet responses; Patients with improvement of ⩾1 BMF grade ([3]; after 3 cycles, 30 evaluable patients): 37%; Patients with unchanged BMF grade ([3]; after Cycle 3, 30 evaluable patients): 53%; Patients with BMF worsening ([3]; at completion of Cycle 3, 30 evaluable patients): 10%; Duration of BMF grade change ([3]; individual patient, 75 mg QD): 3 cycles; Duration of BMF grade change ([3]; individual patient, 125 mg QD): 12 cycles; Duration of BMF grade change ([3]; individual patient, 250 mg BID): 2 cycles; Duration of BMF grade change ([3]; individual patient, 400 mg QD): 6 cycles; Duration of BMF grade change ([3]; individual patients, 300 mg BID): 2 cycles and 1 cycles; Duration of BMF grade change ([3]; individual patients, 300 mg QD): 3 cycles and 39 cycles and 9 cycles; Duration of BMF grade change ([3]; individual patients, 400 mg BID): 1 cycles and 12 cycles; Patients with BMF improvement maintained for >12 weeks ([3]; of the 11 improved after 3 cycles): 5 patients; Patients achieving BMF improvement from baseline later in the study ([3]; of those with unchanged BMF grade after Cycle 3): 6 patients; Time to maximum plasma concentration (Cmax) (Plasma pharmacokinetics; Day 8, postdosing, all dose cohorts, oral): 1 to 2 h; Dose proportionality of systemic exposure (Plasma pharmacokinetics; based on Cmax on Day 8): approximately dose proportional; Drug accumulation with multiple dosing (Plasma pharmacokinetics; exposure Days 8 vs 29): did not accumulate; also recorded: no evidence of drug accumulation; half-life (Plasma pharmacokinetics; human, plasma, po): 2 to 5 h; Selectivity for JAK2 over JAK1 (JAK2): specificity of this agent for JAK2 over JAK1; Median inhibitory concentration (JAK2; in vitro kinase assay): subnanomolar range; JAK2^V617F allele burden during treatment (JAK2^V617F allele burden; JAK2^V617F-positive patients): largely unchanged; also recorded: remained similar to the baseline value in almost all patients; Patients with decrease in allele burden of ⩾25% (JAK2^V617F allele burden; at Cycle 7 in one and Cycle 16 in the other): 2 patients
